SENP1 inh – human SENP1 catalytic domain inhibitors, primary screen, biochemical, FRET, uHTS; recombinant SENP1 catalytic domain, CyPet-SUMO1-YPet FRET cleavage; inhibition, % at 10 µM; 360,000 compounds, 0.21% hits; AID 624204, 2012;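 active means inhibition at least 30% at 10 µM, raw YFP signal under a set limit, fluorescence ratio 0.5 to 1.5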;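 further: 0% = enzyme with DMSO and 100% = no enzyme wells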
Target sequence (Q9P0U3 419-644 limits assumed): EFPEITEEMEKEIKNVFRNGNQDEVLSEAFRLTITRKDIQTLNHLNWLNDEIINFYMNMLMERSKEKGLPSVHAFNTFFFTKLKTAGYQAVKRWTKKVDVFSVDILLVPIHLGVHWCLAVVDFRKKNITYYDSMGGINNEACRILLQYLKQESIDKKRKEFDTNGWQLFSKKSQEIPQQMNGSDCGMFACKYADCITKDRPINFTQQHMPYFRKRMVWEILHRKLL
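Test system: hSENP1 catalytic domain, recombinant; Amount: 20 pM final SENP1 enzyme; Medium: Tris pH 8 buffer plus EDTA, NaCl, BME, BSA, NP40, catalase; Schedule: 50 min enzyme reaction, room temperature, light-protected; Technique: FRET fluorescence in CFP and YFP emission channels; Controls: no-enzyme wells low, DMSO-plus-enzyme wells high control.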
SENP8 block-1 – SENP8 protease inhibitors, primary screen, biochemical, luminescence. purified SENP8, Z-RLRGG-aminoluciferin cleavage. inhibition, % at 10 µM. 330,000 compounds, 1.2% hits. Sentrin-specific protease 8 (Homo sapiens), Q96LD8; in the data active means inhibition above about 50%
SENP6 block – SENP6 protease inhibitors, primary screen, biochemical, luminescence, uHTS | 330,000 compounds, 1.8% hits | inhibition, % at 10 µM | Sentrin-specific protease 6 (Homo sapiens), Q9GZR1 | Recombinant SENP6 catalytic domain, aminoluciferin luminescence | AID 2599, 2010;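 active means inhibition above about 50% at the single tested dose, limit read from the data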;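 further: plate controls were DMSO wells with enzyme for no effect and DMSO wells lacking enzyme for full effect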
Target sequence (Q9GZR1 628-1112 limits assumed): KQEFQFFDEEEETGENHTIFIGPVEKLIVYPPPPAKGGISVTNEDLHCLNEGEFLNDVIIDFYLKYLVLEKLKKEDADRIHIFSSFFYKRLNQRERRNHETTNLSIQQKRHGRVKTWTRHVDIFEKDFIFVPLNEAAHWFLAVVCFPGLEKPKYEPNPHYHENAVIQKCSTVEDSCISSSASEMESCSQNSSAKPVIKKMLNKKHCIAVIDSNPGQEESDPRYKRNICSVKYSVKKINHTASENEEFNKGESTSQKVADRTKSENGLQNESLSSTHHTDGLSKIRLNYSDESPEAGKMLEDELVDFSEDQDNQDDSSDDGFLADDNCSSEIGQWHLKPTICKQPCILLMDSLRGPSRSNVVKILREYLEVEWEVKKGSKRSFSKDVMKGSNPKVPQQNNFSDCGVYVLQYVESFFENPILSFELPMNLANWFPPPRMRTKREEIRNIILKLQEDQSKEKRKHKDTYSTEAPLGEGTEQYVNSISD
SENP8 block-2 – human SENP8 protease inhibitors, primary screen, biochemical, fluorescence, Nedd8 protein substrate, uHTS | Sentrin-specific protease 8 (Homo sapiens), Q96LD8 | recombinant SENP8 | inhibition, % at 20 µM | 360,000 compounds, 0.64% hits | AID 602440, 2012; in the data active means inhibition mostly above about 40%, no sharp cut-off; inactive means mostly below about 27%
SENP7 inh – SENP7 protease inhibitors, primary screen, biochemical, luminescence, uHTS | Sentrin-specific protease 7 (Homo sapiens), Q9BQF6 | recombinant SENP7, Z-RLRGG-aminoluciferin luminescence, 40 min | inhibition, % at 5 µM | 330,000 compounds, 1.5% hits | AID 434973, 2010;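 active means inhibition above about 50% at the single test dose, limit read from the data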;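 further: plate controls were DMSO with enzyme for no effect and no enzyme buffer wells for full effect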
SENP8 conf – SENP8 protease inhibitors, retest, confirmation, biochemical, luminescence, single concentration | Recombinant SENP8, Z-RLRGG-aminoluciferin luminescence, 60 min | 6,200 compounds, 40% hits | inhibition, % at 12.5 µM | shares compounds with SENP7 inh;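 active means mean inhibition across replicates above about 50%, limit read from the data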
SENP6 conf – SENP6 protease inhibitors, confirmation, biochemical, luminescence, single concentration; shares compounds with SENP7 inh; recombinant SENP6, Z-RLRGG-aminoluciferin luminescence; inhibition, % at 12.5 µM; 6,200 compounds, 58% hits; AID 488915, 2010
SENP7 confirm – SENP7 protease inhibitors, retest, confirmation, biochemical, luminescence, single concentration | shares compounds with SENP7 inh | recombinant SENP7, Z-RLRGG-aminoluciferin luminescence, 40 min | inhibition, % at 12.5 µM | 6,200 compounds, 69% hits | AID 488917, 2010
Casp3 select – caspase-3 protease inhibitors, confirmation, selectivity assay for SENP inhibitor project, biochemical, single concentration. shares compounds with SENP7 inh. purified caspase-3, Z-DEVD-aminoluciferin luminescence, 60 min. inhibition, % at 12.5 µM. 6,200 compounds, 60% hits. AID 488918, 2010;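 active means mean inhibition above about 50%, limit read from the data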;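 further: plate controls were enzyme with DMSO for no effect and wells without caspase-3 for full effect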
SENP luc ctr – luminescence interference (SENP counter-screen) | 6,200 compounds, 39% hits | inhibition, % at 12.5 µM | AID 488919 | Pre-incubated SENP8/Z-RLRGG-aminoluciferin, luciferase luminescence interference | shares compounds with SENP7 inh;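 active means mean inhibition above about 50% when retested at one dose, limit read from the data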;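 further: plate controls were DMSO wells with completed reaction for no effect and substrate without enzyme for full effect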
Starred values were filed as active, the others as inactive; i = inactive; x = not tested or not shown. An excerpt weighted towards active compounds, which were near 2.5% of everything screened.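 How the source made its calls, unless noted: active means mean inhibition above about 50% in the one-dose retest (limit read from the data); inactive means the rest.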

SMILES | SENP1 inh | SENP8 block-1 | SENP6 block | SENP8 block-2 | SENP7 inh | SENP8 conf | SENP6 conf | SENP7 confirm | Casp3 select | SENP luc ctr
COc1ccc(S(=O)(=O)Nc2ccc3c(c2)OCCO3)cc1OC | 1.9 | 9.6 | 3.3 | 13.8 | -0.1 | x | x | x | x | x
COCC(C)N1C(=O)Cc2c1nc(N)c1c(N)nc(N3CCN(c4ccccc4F)CC3)c(C#N)c21 (stereo unspecified) | -67.8 | 25.8 | 74.7* | -393.9 | 23.6 | -8.9 | -3.3 | -4.2 | -2.2 | -5.4
COc1ccc(C(=O)Oc2ccc[nH]c2=O)cc1 | 1.9 | -17.1 | -26.4 | 14.4 | -2.6 | x | x | x | x | x
C/C(=N\N1CCN(c2ccccc2)CC1)c1ccc(O)cc1 | 0.8 | -5.6 | 9.1 | 12.7 | 2.2 | x | x | x | x | x
CSc1ccc(C2C(C(=O)c3ccco3)=C(O)C(=O)N2c2nnc(SC)s2)cc1 (stereo unspecified) | 27.0 | 43.0 | 75.5* | -75.1 | 9.7 | 17.0 | 15.4 | 0.2 | 4.7 | 19.4
CCC(=O)Nc1cccc(-c2ccc(N3CCN(C)CC3)nn2)c1 | 1.0 | -6.4 | -1.5 | 6.9 | 2.7 | x | x | x | x | x
O=C(Nc1ccccc1)Nc1ccc2ocnc2c1 | 2.1 | 58.3* | 30.6 | -11.5 | 76.4* | 3.8 | 63.8* | 88.5* | 83.5* | 44.7
Cc1ccnc2ccc(-c3nc4ccccc4o3)cc12 | 2.7 | 70.8* | 88.3* | i | 82.8* | 25.1 | 20.0 | 58.4* | 40.3 | 9.0
COc1ccccc1/C=C/c1nc2ccc(OC(C)=O)cc2c(=O)o1 | -24.6 | 63.6* | 71.9* | -497.7 | 64.6* | 12.8 | 6.9 | 16.6 | 13.9 | -1.1
O=C(NNc1cc(Br)c(O)c(Br)c1)c1ccccc1 | 1.9 | 1.3 | 2.9 | 6.3 | 4.1 | x | x | x | x | x
Nc1c(C(=O)Nc2cccc(F)c2)nnn1-c1ccc2c(c1)OCCO2 | 3.8 | 16.6 | 42.8 | 9.5 | 83.3* | 14.3 | 23.2 | 93.9* | 69.2* | 12.8
O=C(c1ccccc1)c1cnc(-c2ccc(Cl)cc2)s1 | 1.9 | 22.2 | 80.0* | 31.1 | 96.9* | 13.6 | 19.0 | 6.6 | 25.0 | 6.9
CCOC(=O)c1c(S(=O)(=O)NCC(=O)Nc2ccccc2)c(C)n(C)c1C | 4.2 | -7.3 | -10.0 | -18.0 | 73.3* | -12.3 | -10.6 | -10.6 | -4.9 | -15.0
Cc1cccc(NC(=O)Nc2ccc(S(=O)(=O)Nc3onc(C)c3C)cc2)c1 | 1.1 | 83.1* | 76.5* | 16.8 | 48.7 | 88.0* | 84.8* | 94.0* | 87.0* | 52.5*
COC(=O)c1cc(S(=O)(=O)N(C)C2CCCCC2)c[nH]1 | -1.6 | -5.0 | 0.6 | 11.2 | 0.7 | x | x | x | x | x
Cc1cccc2nc(-c3cccnc3)c(NCCC(C)C)n12 | -7.6 | 2.5 | -10.8 | -435.1 | 3.5 | x | x | x | x | x
COc1ccc(/C=N/Nc2nccnc2Cl)c(OC)c1 | -27.6 | 91.1* | 93.0* | -160.9 | 97.5* | 96.1* | 97.0* | 102.7* | 98.5* | 94.7*
CCC(=O)Nc1cccc(-c2ccc(N3CCCCC3)nn2)c1 | 0.6 | 40.1 | 58.4* | -7.1 | 52.2* | 52.1* | 49.9 | 79.1* | 77.0* | 61.4*
CN=C1S/C(=C\c2ccc(N3CCCC3)c(F)c2)C(=O)N1C | -29.8 | 12.3 | 73.3* | -60.8 | 70.8* | 2.1 | 5.6 | 19.5 | 29.0 | 0.9
COc1cc(NC(=O)CCc2c(C)noc2C)c(C(=O)O)cc1OC | 0.2 | x | x | 0.2 | x | x | x | x | x | x
O=C(NCc1cccnc1)c1ccc(Br)o1 | -1.0 | 8.7 | -1.7 | -11.7 | -3.0 | x | x | x | x | x
C=CCn1c(N)c(C(=O)OC(C)(C)C)c2nc3ccccc3nc21 | -81.5 | 8.0 | 28.3 | -472.9 | 2.3 | x | x | x | x | x
N#CC(Cc1ccccc1OC(F)F)c1nc2ccccc2[nH]1 (stereo unspecified) | -14.3 | -15.6 | -20.9 | -26.6 | -14.9 | x | x | x | x | x
CCN1C(=O)/C(=C/N2CCc3ccccc32)SC1=S | -22.8 | 3.2 | 16.6 | 18.3 | 55.9* | 10.8 | 14.2 | 14.2 | 17.4 | 4.2
COc1ccc2cc1Oc1ccc(cc1)C[C@H]1c3cc(c(OC)cc3CCN1C)Oc1c(OC)c(OC)cc3c1[C@@H](C2)N(C)CC3 | -2.5 | 34.4 | 58.2* | 76.2* | 27.5 | 10.3 | 2.4 | -0.3 | 4.8 | -0.4
SMILES | SENP1 inh | SENP8 block-1 | SENP6 block | SENP8 block-2 | SENP7 inh | SENP8 conf | SENP6 conf | SENP7 confirm | Casp3 select | SENP luc ctr
COc1cccc(C2=NC(C)(C)NC(c3ccccc3O)C2)c1 (stereo unspecified) | -9.3 | -3.0 | 19.2 | -47.3 | 5.2 | x | x | x | x | x
CC(C)(C)C(=O)OCc1nc(-c2ccc(F)cc2)cs1 | 1.9 | 24.3 | 52.1* | 16.0 | 45.5 | -4.0 | 27.4 | 70.8* | 25.2 | 5.7
C(=N\Nc1nc(-c2ccccc2)cs1)/c1cccs1 | -0.4 | 31.3 | 63.6* | -67.8 | 1.5 | 62.7* | 64.6* | 88.4* | 33.0 | 0.4
CC(=O)c1sccc1NC(=O)CC(C)(C)CC(=O)O | 1.8 | -5.6 | -11.1 | 6.9 | 0.1 | x | x | x | x | x
O=C(NC(=S)Nc1nc2ccccc2s1)c1cccs1 | -6.5 | 43.4 | 75.8* | 2.2 | 20.4 | 13.1 | 7.5 | 25.6 | 12.6 | 11.7
O=C(c1ccco1)n1c(=S)nc2ccccn21 | -1.9 | -8.5 | 9.6 | -11.8 | 27.2 | x | x | x | x | x
COc1ccc(OC)c(/C=N/N=C(\N)c2nonc2N)c1 | 1.8 | -0.7 | -12.7 | 10.5 | 0.7 | x | x | x | x | x
O=C(Oc1ccc(Cl)cc1)c1ccc(COC(=O)c2cnccn2)cc1 | 0.9 | -2.9 | 18.0 | 14.7 | 9.4 | x | x | x | x | x
O=c1ccc2c([nH]1)CCCCCCCCCC2 | 3.8 | 1.7 | -7.1 | -8.0 | -3.9 | x | x | x | x | x
CCOC(=O)c1ccc(Nc2sc(C(=O)c3cccc([N+](=O)[O-])c3)c(N)c2C#N)cc1 | 0.6 | 2.8 | -2.5 | 28.4 | -0.7 | x | x | x | x | x
Cn1c([N+](=O)[O-])cnc1N1CCN(c2nncs2)C1=O | -0.4 | -2.1 | 1.6 | 24.3 | -0.3 | x | x | x | x | x

Compound activity: PubChem, Sanford-Burnham Center for Chemical Genomics
